Screens (PubChem BioAssay)
CHOP inh – blocks CHOP induction under ER stress. CHO-K1 CHOP-promoter luciferase, tunicamycin-induced, 15-18 h. inhibition, % at 10 µM. 220,000 tested, 3.8% active. AID 2732;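 active = compounds that reduced the stress-induced luciferase reporter signal by more than about 70% of percent inhibition, limit read from the data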
NOD2-RIPK2 inh – inhibitors of human NOD2-RIPK2 interaction; O43353; CHO BLA complementation NOD2-RIPK2, CCF4 ratio; inhibition, % at 4.98 µM; 360,000 tested, 0.38% active; in the data active = inhibition above about 21%
Target sequence (O43353 whole entry, looked up): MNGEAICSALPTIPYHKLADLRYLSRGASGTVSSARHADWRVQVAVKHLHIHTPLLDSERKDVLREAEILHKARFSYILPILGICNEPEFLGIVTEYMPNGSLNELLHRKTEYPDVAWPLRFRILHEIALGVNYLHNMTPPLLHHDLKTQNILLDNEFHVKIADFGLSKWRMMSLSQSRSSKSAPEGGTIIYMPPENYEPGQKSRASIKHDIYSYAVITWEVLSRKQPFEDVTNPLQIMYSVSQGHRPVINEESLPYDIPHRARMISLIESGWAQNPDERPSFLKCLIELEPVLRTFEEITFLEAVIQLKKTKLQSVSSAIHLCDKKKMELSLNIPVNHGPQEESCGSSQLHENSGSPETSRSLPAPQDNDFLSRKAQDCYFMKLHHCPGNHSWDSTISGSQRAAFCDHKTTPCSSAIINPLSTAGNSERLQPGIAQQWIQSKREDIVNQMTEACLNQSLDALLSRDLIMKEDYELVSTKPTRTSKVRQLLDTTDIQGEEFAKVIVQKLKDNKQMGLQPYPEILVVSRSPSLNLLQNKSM
TLR9-MyD88 block – inhibitors of human TLR9-MyD88 binding | Q9NR96+Q99836 | CHO BLA complementation TLR9-MyD88, CCF4 FRET ratio | inhibition, % at 4.98 µM | 340,000 tested, 0.21% active;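 active = inhibition above the mean over all tested compounds plus 3 SD, cut at about 21% in these data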
XBP1 UPR activ – activators of adaptive arm of unfolded protein response (XBP1) | activation, % at 20 µM | CHO-XBP1 luciferase reporter, IRE1-XBP1 UPR activation, luminescence; percent of tunicamycin response, DMSO as zero | 330,000 tested, 0.33% active;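 active = versus positive control, 20 µM dose yields 30% or more activation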
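Assay system: IRE1-XBP1 luciferase reporter CHO line. Input: 1000 cells/well. Buffer or medium: F12 with 10% serum. Doses: 20 µM, 1% DMSO. Times: overnight seeding at 37 °C, 6 h compound treatment at 37 °C. Technique: Steady-Glo luciferase glow luminescence, 10 min after reagent addition.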
TLR4 MyD88 comp – TLR4-MyD88 interaction inhibition in cells. O00206+Q99836. HeLa CL3-4 TLR4/MyD88 BLA complementation, FRET ratio. inhibition, % at 8.4 µM. 200,000 tested, 0.18% active. AID 861; in the data active = inhibition above about 25%
CHOP UPR activ – apoptotic UPR (CHOP) activation; CHO-CHOP luciferase reporter, luminescence; percent of tunicamycin response over DMSO baseline; 330,000 tested, 0.34% active; activation, % at 10 µM; AID 449763;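 active = at 10 µM dose, activation of 40% or more, normalized to positive control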
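Test system: CHO CHOP reporter cells. Input: 500 CHO-CHOP cells per well. Medium: F12 with 10% FBS. Technique: luciferase luminescence. Measure: percent activation relative to tunicamycin control. Dosing: 10 µM compound, 0.5% DMSO. Timing: 16-18 h cell attachment, then 6 h compound exposure, 37 °C.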
XBP1 UPR conf – confirmation of adaptive unfolded protein response (XBP1) activators. CHO-XBP1 IRE1-XBP1 luciferase reporter, luminescence. activation, % at 20 µM. 1,000 tested, 63% active. shares compounds with XBP1 UPR activ;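 active = reporter signal at least 30% of the positive control's activation in two or more of four replicate wells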
Large screens that a line does not name were inactive (follow-up assays come after a bar, where shown). This is one part of a sample in which hits are shown more often than they occur.

C/C(=N\NC(N)=S)C1=CCC2C3CC[C@H]4CC(O)CC[C@]4(C)C3CC[C@]12C (some centres undefined)	XBP1 UPR activ 41 (no result: CHOP inh, TLR4 MyD88 comp) | XBP1 UPR conf inactive
COc1ccc(/C=N/NC(=O)Nc2cccc3nsnc23)cc1OC	CHOP inh 83, XBP1 UPR activ 74 | XBP1 UPR conf inactive
O=C(/C=C/c1ccc(Cl)cc1)NC(=S)Nc1ccc(N2CCOCC2)c(Cl)c1	XBP1 UPR activ 124 | XBP1 UPR conf 126
Cc1nnsc1C(=O)N/N=C/c1ccccc1	none
Cc1ccnc(NC(=O)Nc2ccc(F)cc2)c1	none
CCCCCCOc1ccc(/C(C)=N/NC2=NCCN2)cc1[N+](=O)[O-]	XBP1 UPR activ 32 | XBP1 UPR conf inactive
COc1ccc(NS(=O)(=O)c2c(C)cc(C)cc2C)cc1	none
CC(C)N(C(=O)[C@H]1C[C@H](CC(=O)NCC23CC4CC(CC(C4)C2)C3)C(=O)N2CCc3c([nH]c4ccc(Cl)cc34)[C@]12C)C(C)C	XBP1 UPR activ 39 (no result: CHOP inh, TLR4 MyD88 comp) | XBP1 UPR conf 50
COc1ccccc1C(=O)Nc1ccccc1SC(=O)c1ccccc1OC	XBP1 UPR activ 34 (no result: CHOP inh, TLR4 MyD88 comp) | XBP1 UPR conf inactive
NC(=O)COC(=O)c1ccccc1SCC(=O)NC1CCCCCC1	none
OC(CNCC1CCCO1)Cn1c2ccc(Cl)cc2c2cc(Cl)ccc21 (centres undefined)	CHOP inh 94, XBP1 UPR activ 64 | XBP1 UPR conf 59
O=C(Nc1cccnc1)c1sc(Nc2ccccc2F)nc1-c1ccccc1	XBP1 UPR activ 38 | XBP1 UPR conf inactive
CC(=O)Nc1ccc(C(=O)COC(=O)c2ccco2)c(F)c1	none (no result: CHOP inh, TLR4 MyD88 comp)
O=C(CCS(=O)(=O)c1cccc2nonc12)N1CCOCC1	none
CCc1ccccc1NC(=O)C(CC)Sc1nc2cc3c(cc2c(=O)n1Cc1ccco1)OCO3 (centres undefined)	XBP1 UPR activ 95 | XBP1 UPR conf 193
COc1ccccc1NS(=O)(=O)c1ccc2oc(N)nc2c1	none (no result: CHOP inh, TLR4 MyD88 comp)
COc1cc(/C=C/C(=O)OCC(=O)c2c[nH]c3ccccc23)ccc1OC(F)F	none
CC(C)N=C(NS(=O)(=O)c1ccccc1)C(Cl)(Cl)Cl	XBP1 UPR activ 45 | XBP1 UPR conf 75
O=C(CSc1ccc2nnc(-c3ccc(Cl)cc3)n2n1)N1CCCc2ccccc21	XBP1 UPR activ 50 | XBP1 UPR conf inactive
CCOC(=O)CNC(=O)COc1coc(CN2CCN(Cc3ccccc3)CC2)cc1=O	none (no result: CHOP inh, TLR4 MyD88 comp)
O=C(CCS(=O)(=O)c1ccccc1)NCCS(=O)(=O)c1ccccc1	none
Cc1nc2cccc(C)n2c(=O)c1Cl	XBP1 UPR activ 38 | XBP1 UPR conf inactive
CC1(C)CC(NC(=O)C2CCC(=O)N(Cc3ccccc3F)C2)CC(C)(C)C1 (centres undefined)	none (no result: CHOP inh, TLR4 MyD88 comp)
COc1cc([C@@H]2c3cc4c(cc3[C@@H](O)[C@H]3COC(=O)[C@H]23)OCO4)cc(OC)c1O[Si](C)(C)C(C)(C)C	CHOP inh 87, XBP1 UPR activ 58 (no result: TLR4 MyD88 comp) | XBP1 UPR conf 48
Cn1c(=O)c2c(nc(N3CCCCC3)n2C)n(C)c1=O	XBP1 UPR activ 52 | XBP1 UPR conf inactive
COc1ccc(C(=O)Nc2ccc(Oc3ncnc4sc(-c5ccccc5)cc34)cc2)cc1OC	none
CC(Oc1ccccc1Cl)C(=O)Nc1ccccc1C(=O)N1CCOCC1 (centres undefined)	XBP1 UPR activ 32 (no result: CHOP inh, TLR4 MyD88 comp) | XBP1 UPR conf inactive
O=C(Cn1c2ccccc2c(=O)c2cc([N+](=O)[O-])ccc21)Nc1ccccc1Cl	XBP1 UPR activ 118 | XBP1 UPR conf 80
NC(=O)CSc1nc2ccccc2c(=O)n1Cc1ccco1	none
